According to the RNAGym collection of RNA variant scans (doi:10.1126/science.aae0568):
Variants at the floor of the assay were thinned out.

B1: tRNA (parent)
chain: GUUCCGUUGGCGUAAUGGUAACGCGUCUCCCUCCUAAGGAGAAGACUGCGGGUUCGAGUCCCGUACGGAACG

Variants of: B1
Assay: yeast fitness relative to wild type (ratio to wild type); higher = fitter; tRNA-Arg(CCU), competitive growth, 37 C, YPD
Method in brief: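 The tRNA-Arg(CCU) gene variants were made by chemical synthesis with a 3% per-site mutation rate at 69 sites and inserted at the native genomic locus of Saccharomyces cerevisiae. After pooling, the strains were competed in YPD at 37°C for 24 hours in six parallel replicates. Gene amplicons from the start population and each end population were read by 100-nucleotide paired-end sequencing, and Darwinian fitness relative to wild type was taken from genotype frequency changes. Genotypes needed ≥ 100 starting reads, and estimates < 0.5 were set to 0.5.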

G23A A40C C55G and G23A A40C U53C cannot be ordered by yeast fitness: at most 0.5 for the first, at most 0.5 for the second.

Compared with G23A A40U, G23A A40U C49U C60A G63A is lower in yeast fitness: 0.842 for the first, at most 0.5 for the second.

Going from G23A A42C C60U C61G to G23A A42G A45U G63C U64C, the yeast fitness rises from at most 0.5 to 0.638.

Compared with G23A A42G G51A C61U, G23A A43C is higher in yeast fitness: at most 0.5 for the first, 0.826 for the second.

Going from G23A A43G to G23A A43G A70U, the yeast fitness falls from 0.684 to 0.648.

Compared with G23A A43G U64C, G23A A43U is higher in yeast fitness: at most 0.5 for the first, 0.699 for the second.

First: G23A A43U G50A U54G G68C
Second: G23A A45C
The yeast fitness of the first is lower: at most 0.5 for the first, 0.846 for the second.

Compared with G23A A45G, G23A A45G A69C is lower in yeast fitness: 0.645 for the first, 0.507 for the second.

First: G23A A45U
Second: G23A A57C A65U
The yeast fitness of the first is higher: 0.674 for the first, at most 0.5 for the second.

First: G23A A65C
Second: G23A A65G
The yeast fitness of the first is lower: 0.816 for the first, 0.907 for the second.

Compared with G23A A65U, G23A A69C is lower in yeast fitness: 0.916 for the first, 0.793 for the second.

Going from G23A A69U to G23A A70C, the yeast fitness rises from 0.726 to 0.74.

G23A C24A C31A A36G and G23A C24A C31A A36G G44A C60U C62A cannot be ordered by yeast fitness: at most 0.5 for the first, at most 0.5 for the second.

G23A C24G and G23A C24G C29U G41A cannot be ordered by yeast fitness: at most 0.5 for the first, at most 0.5 for the second.

First: G23A C24G G25A G48A
Second: G23A C24G U32G
The yeast fitness of the first is lower: at most 0.5 for the first, 0.609 for the second.

First: G23A C24U G38C A70C
Second: G23A C24U U35A C60A A69C
The yeast fitness of the first is lower: at most 0.5 for the first, 0.607 for the second.

Going from G23A C27A to G23A C27A A57U, the yeast fitness falls from 0.821 to 0.634.

G23A C27A U54A G56A C66G and G23A C27G C29U G56A cannot be ordered by yeast fitness: at most 0.5 for the first, at most 0.5 for the second.

Compared with G23A C27U A45U, G23A C27U A65U is lower in yeast fitness: 0.668 for the first, 0.658 for the second.

G23A C27U A69G and G23A C27U C29U G39A G58A A65C cannot be ordered by yeast fitness: at most 0.5 for the first, at most 0.5 for the second.

Compared with G23A C27U C34U A45C, G23A C27U C34U A45C A65C is higher in yeast fitness: at most 0.5 for the first, 0.532 for the second.

Going from G23A C27U C60G to G23A C29A, the yeast fitness rises from 0.525 to 0.536.

Going from G23A C29A C31G to G23A C29A G68A, the yeast fitness falls from 0.664 to at most 0.5.

First: G23A C29G
Second: G23A C29G A45U C46U C60G C61U A69G
The yeast fitness of the first is higher: 0.625 for the first, at most 0.5 for the second.

First: G23A C29G A45U C60G C61U A69G
Second: G23A C29G A65G
The yeast fitness of the first is higher: 0.59 for the first, at most 0.5 for the second.

Going from G23A C29G C30G C49A G56C C61U to G23A C29G C55A, the yeast fitness falls from 0.702 to 0.536.

First: G23A C29G G68C
Second: G23A C29U
The yeast fitness of the first is lower: at most 0.5 for the first, 0.923 for the second.

Compared with G23A C29U A45U, G23A C29U C30A is lower in yeast fitness: 0.967 for the first, 0.565 for the second.

G23A C29U C30A C46G and G23A C29U C31U A42G C61A cannot be ordered by yeast fitness: at most 0.5 for the first, at most 0.5 for the second.

Going from G23A C30A to G23A C30A A37G, the yeast fitness falls from 0.792 to at most 0.5.

Going from G23A C30A A37G C66U to G23A C30A A43U, the yeast fitness falls from 0.539 to at most 0.5.

First: G23A C30A C46G
Second: G23A C30A C55U
The yeast fitness of the first is higher: 0.706 for the first, at most 0.5 for the second.

First: G23A C30A G51A
Second: G23A C30G A42G
The yeast fitness of the first is higher: 0.562 for the first, 0.524 for the second.

G23A C30G A65U and G23A C30G A69U cannot be ordered by yeast fitness: at most 0.5 for the first, at most 0.5 for the second.

Going from G23A C30G C33G A36U C46G C55G to G23A C30G C33G A36U C46G C55G C61U, the yeast fitness falls from 0.589 to 0.567.

Going from G23A C30G C55U G63A to G23A C30G G67A, the yeast fitness rises from 0.582 to 0.726.

G23A C30U A37C U54C and G23A C30U A69G A70G cannot be ordered by yeast fitness: at most 0.5 for the first, at most 0.5 for the second.

First: G23A C30U A70C
Second: G23A C30U C33A G41C A42U
The yeast fitness of the first is lower: at most 0.5 for the first, 0.555 for the second.

G23A C30U C33A G41C A42U A43G and G23A C30U C49A A57U A70C cannot be ordered by yeast fitness: at most 0.5 for the first, at most 0.5 for the second.

Going from G23A C30U C55A to G23A C30U C55A G68C, the yeast fitness falls from 0.573 to at most 0.5.

G23A C30U C55U G67C and G23A C30U C66U cannot be ordered by yeast fitness: at most 0.5 for the first, at most 0.5 for the second.

Compared with G23A C30U G48A C55A, G23A C30U U35G A45U A57C is higher in yeast fitness: at most 0.5 for the first, 0.533 for the second.

Compared with G23A C30U U53A, G23A C30U U54C is higher in yeast fitness: at most 0.5 for the first, 0.528 for the second.

First: G23A C31A
Second: G23A C31A G50C C55G
The yeast fitness of the first is higher: 0.644 for the first, 0.548 for the second.

Compared with G23A C31U A69U, G23A C31U C33G is lower in yeast fitness: 0.675 for the first, 0.523 for the second.

G23A C31U C33G G63U and G23A C31U G48C C55G A69U cannot be ordered by yeast fitness: at most 0.5 for the first, at most 0.5 for the second.

G23A C31U G56U A65U G68C and G23A C33A C34G cannot be ordered by yeast fitness: at most 0.5 for the first, at most 0.5 for the second.

G23A C33G and G23A C33G A43C cannot be ordered by yeast fitness: at most 0.5 for the first, at most 0.5 for the second.

Compared with G23A C33G A43G A69C, G23A C33G C46G C66A is higher in yeast fitness: at most 0.5 for the first, 0.529 for the second.

First: G23A C33G C49A U54G A65G
Second: G23A C33G G50A
The yeast fitness of the first is higher: 0.617 for the first, 0.53 for the second.

Going from G23A C33G G63A to G23A C33G U35G, the yeast fitness falls from 0.594 to at most 0.5.

G23A C33G U35G C60A C62U and G23A C33G U35G C60U C62G A69U cannot be ordered by yeast fitness: at most 0.5 for the first, at most 0.5 for the second.

Going from G23A C33G U54A G56C to G23A C33U, the yeast fitness rises from at most 0.5 to 0.547.

G23A C33U A69U and G23A C33U C34U A40U cannot be ordered by yeast fitness: at most 0.5 for the first, at most 0.5 for the second.

First: G23A C34A G52C G63C
Second: G23A C34G
The yeast fitness of the first is lower: at most 0.5 for the first, 0.582 for the second.

Going from G23A C34U A43U G44C to G23A C46G, the yeast fitness rises from at most 0.5 to 0.683.

Compared with G23A C46U U59C, G23A C49A is lower in yeast fitness: 0.587 for the first, 0.526 for the second.

Going from G23A C49A U59C C62U A65U to G23A C49G, the yeast fitness rises from at most 0.5 to 0.873.

Compared with G23A C49U U54C, G23A C55A C61A is higher in yeast fitness: at most 0.5 for the first, 0.568 for the second.

Compared with G23A C55U, G23A C55U G58A is lower in yeast fitness: 0.625 for the first, at most 0.5 for the second.

G23A C55U G63C and G23A C60A cannot be ordered by yeast fitness: at most 0.5 for the first, at most 0.5 for the second.

Compared with G23A C60G G67A, G23A C61A is higher in yeast fitness: at most 0.5 for the first, 0.539 for the second.

Going from G23A C61G to G23A C61U, the yeast fitness falls from 0.714 to 0.665.

First: G23A C61U G67A
Second: G23A C62A
The yeast fitness of the first is higher: 0.525 for the first, 0.516 for the second.

Compared with G23A G25A, G23A G25A A40U C61U is lower in yeast fitness: 0.958 for the first, at most 0.5 for the second.

Compared with G23A G25C C46G G48A C66A, G23A G38A is higher in yeast fitness: at most 0.5 for the first, 0.643 for the second.

G23A G38A A69C and G23A G38A C55U cannot be ordered by yeast fitness: at most 0.5 for the first, at most 0.5 for the second.

First: G23A G38A G39C G50A G56C
Second: G23A G38A G41C G50C C55G
The yeast fitness of the first is lower: at most 0.5 for the first, 0.696 for the second.

Going from G23A G38C to G23A G38C A40C A43C, the yeast fitness falls from 0.599 to at most 0.5.

G23A G39C A40G and G23A G39C A40U G68A cannot be ordered by yeast fitness: at most 0.5 for the first, at most 0.5 for the second.

G23A G39C A69U and G23A G39C C49A cannot be ordered by yeast fitness: at most 0.5 for the first, at most 0.5 for the second.

Going from G23A G41C to G23A G44C C61G, the yeast fitness falls from 0.803 to at most 0.5.

First: G23A G48C
Second: G23A G50A
The yeast fitness of the first is lower: 0.759 for the first, 0.819 for the second.

First: G23A G50C
Second: G23A G52A G63A
The yeast fitness of the first is higher: 0.58 for the first, at most 0.5 for the second.

First: G23A G56A
Second: G23A G56C
The yeast fitness of the first is higher: 0.924 for the first, 0.65 for the second.

First: G23A G58C C61U
Second: G23A G63A A65G
The yeast fitness of the first is higher: 0.554 for the first, 0.524 for the second.

Going from G23A G63C to G23A G67A, the yeast fitness rises from 0.613 to 0.841.

First: G23A G67C
Second: G23A G68C
The yeast fitness of the first is higher: 0.86 for the first, 0.746 for the second.

Compared with G23A G68U, G23A U26A C30U A40U G44A U59A is lower in yeast fitness: 0.641 for the first, at most 0.5 for the second.

First: G23A U26G C61U A69C
Second: G23A U28A C30U A40C G52C G67A
The yeast fitness of the first is higher: 0.793 for the first, at most 0.5 for the second.

Going from G23A U28A C30U A40U G52C G67A to G23A U28C C30A, the yeast fitness falls from 0.63 to at most 0.5.

Going from G23A U28C C30A C46U A70U to G23A U32C, the yeast fitness rises from at most 0.5 to 0.628.

G23A U32C A42G U54G C62U and G23A U35A A65C cannot be ordered by yeast fitness: at most 0.5 for the first, at most 0.5 for the second.

Variant G23A U35G A70C has a yeast fitness of at most 0.5.
